# Measurements as given in article PMC3082041 (Cancer Chemotherapy and Pharmacology, 2010).
# Read-outs that look alike come from different tables or passages of the source.
# What was measured:
# [1] = test system: patients with advanced solid tumors; experiment: Phase I dose escalation, drug-related adverse events; type: in vivo, human (Japanese patients)
# Summary of the method: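 Open, non-randomised escalation in three-patient cohorts at 200, 400, 800 and 1,200 mg/m2 oral bid. Tablets taken >2 h after breakfast and supper for 28 consecutive days, with a single dose on day 1. Toxicity graded weekly by NCI-CTC v2.0. DLT: grade 3/4 non-haematologic or grade 4 haematologic toxicity. MTD: DLT in >33% within 4 weeks.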
# [2] = Urinary excretion of TSU-68; type: in vivo, human (Japanese patients); conditions: any dose level
# Summary of the method: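 Dosing was once daily on days 1 and 29 and bid on days 2–28. Drug measured by validated HPLC-UV (LLOQ 0.1 μg/mL). Excretion expressed as percentage of dose.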
# advanced solid tumors = experiment: Antitumor effect; type: in vivo, human (Japanese patients)
# Summary of the method: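 Tumours measured before treatment and at 4 weeks, scored by Japan Society for Cancer Therapy (WHO-based) criteria. PR: ≥50% shrinkage held ≥4 weeks. NC: <50% shrinkage or ≤25% enlargement held ≥4 weeks. PD: ≥25% enlargement or new lesions. Tumour-type-related markers measured before therapy. Patients with progression were taken off study.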
# [3] = test system: plasma VEGF, E-selectin, tPA, VCAM-1, PAI-1, urine VEGF; experiment: Angiogenesis-related biomarkers in plasma and urine; type: in vivo, human (Japanese patients); conditions: 14 patients
# Caucasian patients = conditions: cited from earlier work
# [4] = test system: liver cytochrome P450, CYP1A1/2; conditions: non-clinical studies; cited from earlier work
# tumor xenograft explants = conditions: athymic mice, many types of tumor; cited from earlier work
# [5] = 200 mg/m^2 bid (N = 3), G1, 28-days administration
# [6] = 400 mg/m^2 bid (N = 3), G1, 28-days administration
# [7] = 400 mg/m^2 bid (N = 3), G2, 28-days administration
# [8] = 800 mg/m^2 bid (N = 6), G1, 28-days administration
# [9] = 800 mg/m^2 bid (N = 6), G2, 28-days administration
# [10] = 800 mg/m^2 bid (N = 6), G3, 28-days administration
# [11] = 1,200 mg/m^2 bid (N = 3), G1, 28-days administration
# [12] = 1,200 mg/m^2 bid (N = 3), G2, 28-days administration
# [13] = Total, all dose levels (N = 15), 28-days administration
smiles,measurement,setting,value
"Cc1[nH]c(/C=C2\C(=O)Nc3ccccc32)c(C)c1CCC(=O)O [TSU-68, (Z)-3-[2,4-dimethyl-5-(2-oxo-1,2-dihydro-indol-3-ylidenemethyl)-1H-pyrrol-3-yl]-propionic acid]","Alanine aminotransferase increased, number of patients",[1]; [5],1
same,"Alkaline phosphatase increased, number of patients",[1]; [5],1
same,"Diarrhea, number of patients",[1]; [5],3
same,"Face edema, number of patients",[1]; [5],1
same,"Fatigue, number of patients",[1]; [5],1
same,"Nausea, number of patients",[1]; [5],1
same,"Upper abdominal pain, number of patients",[1]; [5],1
same,"Urine discoloration, number of patients",[1]; [5],3
same,"Chest pain, number of patients","[1]; 200 mg/m^2 bid (N = 3), G2, 28-days administration",1
same,"Alkaline phosphatase increased, number of patients",[1]; [6],1
same,"Chest pain, number of patients",[1]; [6],1
same,"Diarrhea, number of patients",[1]; [6],1
same,"Face edema, number of patients",[1]; [6],1
same,"Fatigue, number of patients",[1]; [6],1
same,"Feces discolored, number of patients",[1]; [6],1
same,"Urine discoloration, number of patients",[1]; [6],3
same,"Albumin decreased, number of patients",[1]; [7],1
same,"Upper abdominal pain, number of patients",[1]; [7],1
same,"Abdominal pain, number of patients",[1]; [8],2
same,"Alanine aminotransferase increased, number of patients",[1]; [8],2
same,"Albumin decreased, number of patients",[1]; [8],4
same,"Alkaline phosphatase increased, number of patients",[1]; [8],3
same,"Anorexia, number of patients",[1]; [8],3
same,"Diarrhea, number of patients",[1]; [8],2
same,"Face edema, number of patients",[1]; [8],1
same,"Fatigue, number of patients",[1]; [8],3
same,"Feces discolored, number of patients",[1]; [8],6
same,"Nausea, number of patients",[1]; [8],2
same,"Total protein decreased, number of patients",[1]; [8],3
same,"Urine discoloration, number of patients",[1]; [8],6
same,"Vomiting, number of patients",[1]; [8],2
same,"Abdominal pain, number of patients",[1]; [9],1
same,"Anorexia, number of patients",[1]; [9],1
same,"Diarrhea, number of patients",[1]; [9],2
same,"Fatigue, number of patients",[1]; [9],1
same,"Anemia, number of patients",[1]; [10],1
same,"Arrhythmia, number of patients",[1]; [10],1
same,"Thrombocytopenia, number of patients",[1]; [10],1
same,"Abdominal pain, number of patients",[1]; [11],1
same,"Alkaline phosphatase increased, number of patients",[1]; [11],1
same,"Anorexia, number of patients",[1]; [11],2
same,"Chest pain, number of patients",[1]; [11],1
same,"Diarrhea, number of patients",[1]; [11],1
same,"Face edema, number of patients",[1]; [11],2
same,"Fatigue, number of patients",[1]; [11],2
same,"Feces discolored, number of patients",[1]; [11],3
same,"Upper abdominal pain, number of patients",[1]; [11],2
same,"Urine discoloration, number of patients",[1]; [11],3
same,"Abdominal pain, number of patients",[1]; [12],1
same,"Albumin decreased, number of patients",[1]; [12],1
same,"Anorexia, number of patients",[1]; [12],1
same,"Diarrhea, number of patients",[1]; [12],1
same,"Fatigue, number of patients",[1]; [12],1
same,"Nausea, number of patients",[1]; [12],1
same,"Vomiting, number of patients",[1]; [12],1
same,"Abdominal pain, number of patients","[1]; Total (N = 5), after 28 days",1
same,"Abdominal pain, patients (%)","[1]; Total (N = 5), after 28 days",(20) %
same,"Alanine aminotransferase increased, number of patients","[1]; Total (N = 5), after 28 days",3
same,"Alkaline phosphatase increased, number of patients","[1]; Total (N = 5), after 28 days",2
same,"Anorexia, number of patients","[1]; Total (N = 5), after 28 days",1
same,"Anorexia, patients (%)","[1]; Total (N = 5), after 28 days",(20) %
same,"Arrhythmia, number of patients","[1]; Total (N = 5), after 28 days",1
same,"Arrhythmia, patients (%)","[1]; Total (N = 5), after 28 days",(20) %
same,"Chest pain, number of patients","[1]; Total (N = 5), after 28 days",2
same,"Diarrhea, number of patients","[1]; Total (N = 5), after 28 days",3
same,"Face edema, number of patients","[1]; Total (N = 5), after 28 days",3
same,"Fatigue, number of patients","[1]; Total (N = 5), after 28 days",4
same,"Fatigue, patients (%)","[1]; Total (N = 5), after 28 days",(80) %
same,"Feces discolored, number of patients","[1]; Total (N = 5), after 28 days",4
same,"Feces discolored, patients (%)","[1]; Total (N = 5), after 28 days",(80) %
same,"Nausea, number of patients","[1]; Total (N = 5), after 28 days",1
same,"Nausea, patients (%)","[1]; Total (N = 5), after 28 days",(20) %
same,"Urine discoloration, number of patients","[1]; Total (N = 5), after 28 days",5
same,"Urine discoloration, patients (%)","[1]; Total (N = 5), after 28 days",(100) %
same,"Vomiting, number of patients","[1]; Total (N = 5), after 28 days",1
same,"Vomiting, patients (%)","[1]; Total (N = 5), after 28 days",(20) %
same,"Abdominal pain, number of patients",[1]; [13],5
same,"Abdominal pain, patients (%)",[1]; [13],(33) %
same,"Alanine aminotransferase increased, number of patients",[1]; [13],3
same,"Alanine aminotransferase increased, patients (%)",[1]; [13],(20) %
same,"Albumin decreased, number of patients",[1]; [13],6
same,"Alkaline phosphatase increased, number of patients",[1]; [13],6
same,"Anemia, number of patients",[1]; [13],1
same,"Arrhythmia, number of patients",[1]; [13],1
same,"Chest pain, number of patients",[1]; [13],3
same,"Chest pain, patients (%)",[1]; [13],(20) %
same,"Face edema, number of patients",[1]; [13],5
same,"Face edema, patients (%)",[1]; [13],(33) %
same,"Fatigue, number of patients",[1]; [13],9
same,"Nausea, number of patients",[1]; [13],4
same,"Thrombocytopenia, number of patients",[1]; [13],1
same,"Total protein decreased, number of patients",[1]; [13],3
same,"Total protein decreased, patients (%)",[1]; [13],(20) %
same,"Upper abdominal pain, number of patients",[1]; [13],4
same,"Urine discoloration, number of patients",[1]; [13],15
same,"Urine discoloration, patients (%)",[1]; [13],(100) %
same,"Vomiting, number of patients",[1]; [13],3
same,"Vomiting, patients (%)",[1]; [13],(20) %
same,recommended dose for further studies,[1]; continuous oral bid between meals,less than 800 mg/m^2 bid
same,tolerable dose for continuing treatment,[1]; oral bid between meals,≤ 800 mg/m^2 bid
same,acceptable dosage level in daily administration,"[1]; oral, between meals, estimated",800 mg/m^2 bid
same,Urinary excretion of TSU-68,[2],below 1 % of dose
same,partial or complete responses,"advanced solid tumors; 15 patients, 200-1,200 mg/m^2 bid",No partial or complete responses were seen
same,patients with stable disease,"advanced solid tumors; non-small cell lung cancer 2, thymoma 1, peritoneal sarcoma 1",Four
same,"change of plasma VEGF, E-selectin, tPA and VCAM-1",[3],not changed substantially
same,"PAI-1, increase over the baseline",[3]; average,more than 20%
same,"urine VEGF, increase over the baseline",[3]; average,more than 20%
same,"PAI-1, average after treatment",[3]; baseline 24.3 ± 6.7 ng/ml,29.5 ± 11.3 ng/mL
same,"urine VEGF, average after treatment",[3]; baseline 96.6 ± 62.4 pg/ml,132.1 ± 93.6 pg/mL
same,AUC,"Caucasian patients; day 1, Caucasian patients",70000 ng·h/mL
same,AUC,"Caucasian patients; day 28, Caucasian patients",32000 ng·h/mL
same,"induction of liver cytochrome P450, CYP1A1/2",[4],"causes induction of liver cytochrome P450, CYP1A1/2"
same,antitumor activity against tumor xenograft explants,tumor xenograft explants,significant antitumor activity
